Test results: ChEMBL document CHEMBL4138195, “Discovery of novel propargylamine-modified 4-aminoalkyl imidazole substituted pyrimidinylthiourea derivatives as multifunctional agents for the treatment of Alzheimer's disease” (Eur J Med Chem, 2018)
The source made the active and inactive calls. No cut-off for these calls is given here.

Legend:
[1] = target: T1, Amine oxidase [flavin-containing] B (Homo sapiens, UniProt P27338)
T1 sequence (P27338 whole entry): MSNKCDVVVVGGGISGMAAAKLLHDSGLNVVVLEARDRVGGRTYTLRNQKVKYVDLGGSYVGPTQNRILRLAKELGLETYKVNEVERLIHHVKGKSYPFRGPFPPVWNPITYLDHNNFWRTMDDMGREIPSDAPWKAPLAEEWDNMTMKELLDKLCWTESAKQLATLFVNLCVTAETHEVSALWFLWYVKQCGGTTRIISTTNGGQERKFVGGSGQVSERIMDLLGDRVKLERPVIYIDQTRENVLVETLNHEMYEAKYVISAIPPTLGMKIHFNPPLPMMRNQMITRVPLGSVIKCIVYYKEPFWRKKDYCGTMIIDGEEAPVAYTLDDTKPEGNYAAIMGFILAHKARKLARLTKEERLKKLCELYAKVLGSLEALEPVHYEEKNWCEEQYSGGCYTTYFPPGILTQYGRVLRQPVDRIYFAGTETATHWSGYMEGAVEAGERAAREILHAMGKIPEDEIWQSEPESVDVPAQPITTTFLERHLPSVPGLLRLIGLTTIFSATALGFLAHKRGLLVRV

Acetylcholinesterase = target: T2, Acetylcholinesterase (Rattus norvegicus, UniProt P37136); test: Inhibition of AChE in rat cortex homogenate using acetylthiocholine iodide as substrate after 20 mins by Ellman's method
T2 sequence (P37136 whole entry): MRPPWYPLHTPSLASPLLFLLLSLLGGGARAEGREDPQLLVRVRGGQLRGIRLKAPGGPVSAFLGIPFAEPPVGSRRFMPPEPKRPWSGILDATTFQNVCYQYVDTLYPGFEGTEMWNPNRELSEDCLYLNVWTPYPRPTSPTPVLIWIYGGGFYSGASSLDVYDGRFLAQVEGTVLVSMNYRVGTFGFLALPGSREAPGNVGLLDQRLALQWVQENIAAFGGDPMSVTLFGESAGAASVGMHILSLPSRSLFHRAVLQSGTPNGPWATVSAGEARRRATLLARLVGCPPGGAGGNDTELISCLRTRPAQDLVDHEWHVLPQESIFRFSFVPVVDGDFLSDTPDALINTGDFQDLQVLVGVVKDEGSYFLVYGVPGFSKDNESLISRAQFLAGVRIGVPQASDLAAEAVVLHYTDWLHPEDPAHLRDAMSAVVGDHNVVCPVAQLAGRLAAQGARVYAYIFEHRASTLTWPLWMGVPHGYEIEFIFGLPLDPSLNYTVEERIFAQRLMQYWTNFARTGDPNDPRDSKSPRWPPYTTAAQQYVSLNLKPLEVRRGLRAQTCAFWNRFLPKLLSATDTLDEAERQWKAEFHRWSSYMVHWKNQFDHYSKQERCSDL

Homo sapiens = organism: Homo sapiens; test: Selectivity index, ratio of IC50 for recombinant human MAOA to IC50 for recombinant human MAOB
How it was run: (§1)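 Recombinant human MAO-A (12.5 µg/mL) or MAO-B (75 µg/mL) preincubated 15 min at 37 °C with compound (diluted from 10 mM DMSO stock in 50 mM KH2PO4, pH 7.4). Amplex Red working solution added: 2 mM p-tyramine (MAO-A) or benzylamine (MAO-B), 2 U/mL HRP. After 15 min at 37 °C, fluorescence read (ex 545/em 590), background from enzyme-free wells subtracted.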

in vitro [2] = conditions: PAMPA
Butyrylcholinesterase = Butyrylcholinesterase (Rattus norvegicus, UniProt Q9JKC1); test: Inhibition of BuChE in rat serum using butyrylthiocholine iodide as substrate after 20 mins by Ellman's method
[3] = Antioxidant activity assessed as trolox equivalent of AAPH radical scavenging activity preincubated for 10 mins followed by AAPH addition measured every 2 mins for 180 mins by ORAC-FL assay; assay type: functional
How it was run: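 Compound at 20 µM (diluted from 10 mM DMSO stock in 75 mM phosphate, pH 7.4) with fluorescein (0.117 µM diluted) for 10 min at 37 °C, then AAPH (40 mM solution) added. Fluorescence (ex 485/em 535) read every 2 min for 180 min. […] Triplicate wells, ≥3 runs.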

[4] = target: T3, Amine oxidase [flavin-containing] A (Homo sapiens, UniProt P21397); test: Inhibition of recombinant human MAOA using p-tyramine as substrate preincubated for 15 mins followed by substrate addition measured after 15 mins by Amplex red reagent based fluorescence assay
T3 sequence (P21397 whole entry): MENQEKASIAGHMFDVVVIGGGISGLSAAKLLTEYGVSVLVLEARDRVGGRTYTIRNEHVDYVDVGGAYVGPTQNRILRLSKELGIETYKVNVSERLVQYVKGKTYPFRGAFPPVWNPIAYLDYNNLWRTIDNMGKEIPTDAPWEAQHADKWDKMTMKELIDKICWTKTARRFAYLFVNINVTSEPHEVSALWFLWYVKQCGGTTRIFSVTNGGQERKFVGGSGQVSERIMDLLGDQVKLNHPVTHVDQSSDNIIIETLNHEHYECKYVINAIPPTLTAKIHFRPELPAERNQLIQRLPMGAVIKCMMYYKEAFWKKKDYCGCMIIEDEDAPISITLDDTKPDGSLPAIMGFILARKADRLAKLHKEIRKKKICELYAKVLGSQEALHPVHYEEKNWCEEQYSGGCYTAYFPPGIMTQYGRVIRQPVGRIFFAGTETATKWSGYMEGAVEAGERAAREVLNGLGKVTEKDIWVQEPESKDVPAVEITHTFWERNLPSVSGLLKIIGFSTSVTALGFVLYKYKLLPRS

[5] = target: Butyrylcholinesterase (Rattus norvegicus) (UniProt Q9JKC1); test: Inhibition of BuChE in rat serum at 40 uM using butyrylthiocholine iodide as substrate after 20 mins by Ellman's method
Rattus norvegicus = organism: Rattus norvegicus; test: Selectivity index, ratio of IC50 for BuChE in rat serum to IC50 for AChE in rat cortex homogenate; assay type: tissue-based
[6] = target: T3, Amine oxidase [flavin-containing] A; test: Inhibition of recombinant human MAOA at 50 uM using p-tyramine as substrate preincubated for 15 mins followed by substrate addition measured after 15 mins by Amplex red reagent based fluorescence assay; conditions: 0.25 h
How it was run: as §1

[7] = target: T1, Amine oxidase [flavin-containing] B; test: Inhibition of recombinant human MAOB at 50 uM using benzylamine as substrate preincubated for 15 mins followed by substrate addition measured after 15 mins by Amplex red reagent based fluorescence assay; conditions: 0.25 h
Cortical neurone = test: Cytotoxicity against E17 Sprague-Dawley rat primary cortical neurons at 10 to 30 uM after 24 hrs by MTT assay; assay type: cell-based
in vitro [8] = conditions: PAMPA, pH 7.4
[9] = Inhibition of Cu2+-induced amyloid beta (1 to 42 residues) (unknown origin) aggregation assessed as reduction in amyloid beta fibril load at 50 uM after 24 hrs by phosphotungstic acid staining-based transmission electron microscopic method
How it was run: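 Aβ1-42 (25 µM) ± CuCl2 (25 µM) ± compound (50 µM) in HEPES/NaCl pH 6.6, incubated 24 h at 37 °C. Aliquots placed on carbon-coated copper grids for 30 min, stained 20 s with 2% phosphotungstic acid, imaged by TEM. Clioquinol as comparator.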

[10] = Inhibition of Cu2+-mediated amyloid beta (1 to 42) peptide-induced cytotoxicity in E17 Sprague-Dawley rat primary cortical neurons assessed as neuroprotective activity by measuring increase in cell viability at 1 uM after 24 hrs by MTT assay
How it was run: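 Rat E17 primary cortical neurons after 9 days in culture. Aβ1-42 samples, prepared as for the dot blot (± Cu2+, ± compound), added to the cultures at 1 µM for 24 h. Viability by MTT, normalized to the vehicle group. EGCG and clioquinol as positive controls.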

Sequence of Butyrylcholinesterase (Q9JKC1 whole entry): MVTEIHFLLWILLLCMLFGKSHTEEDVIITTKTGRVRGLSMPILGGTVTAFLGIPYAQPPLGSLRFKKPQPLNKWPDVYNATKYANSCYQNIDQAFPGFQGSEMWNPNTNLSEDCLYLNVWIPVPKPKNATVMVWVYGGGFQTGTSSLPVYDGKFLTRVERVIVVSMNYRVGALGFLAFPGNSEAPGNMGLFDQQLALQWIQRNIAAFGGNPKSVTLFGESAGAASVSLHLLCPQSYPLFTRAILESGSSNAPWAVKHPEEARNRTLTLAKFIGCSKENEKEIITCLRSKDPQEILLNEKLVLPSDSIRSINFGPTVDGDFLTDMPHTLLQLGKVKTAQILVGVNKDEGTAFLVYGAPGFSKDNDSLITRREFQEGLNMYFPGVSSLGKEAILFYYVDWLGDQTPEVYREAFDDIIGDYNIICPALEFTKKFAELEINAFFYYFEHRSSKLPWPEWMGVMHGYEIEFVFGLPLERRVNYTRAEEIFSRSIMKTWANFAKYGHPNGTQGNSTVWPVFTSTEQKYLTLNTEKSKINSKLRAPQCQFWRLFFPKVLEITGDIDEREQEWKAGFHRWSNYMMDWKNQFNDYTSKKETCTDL
Sequence of Butyrylcholinesterase (Rattus norvegicus) (Q9JKC1 as listed by the source): as the sequence (Q9JKC1 whole entry) above

Row | SMILES | IC50 [1] [µM] | IC50 (Acetylcholinesterase) [µM] | Ratio IC50 (Homo sapiens) | Papp at 12 h, 100 ug/ml (in vitro [2]) [×10⁻⁶ cm/s] | IC50 (Butyrylcholinesterase) [µM] | Activity (umolequiv/umol) [3] | IC50 [4] [µM] | inhibition [5] [%] | Ratio IC50 (Rattus norvegicus) | inhibition at 50 µM [6] [%] | inhibition at 50 µM [7] [%] | Activity (Cortical neurone) | Papp at 18 h, 25 ug/ml (in vitro [8]) [×10⁻⁶ cm/s] | inhibition [9] | Activity [10]
1 | C#CCN(C)CCc1cn(-c2cc(NC(=S)NCC)ncn2)cn1 | 12.4 | 0.392 | 0.724 | 3.33 | > 40 | 1.24 | 9 | 8.91 | > 102 | – | – | – | – | – | –
2 | C#CCN(CCC)Cc1cn(-c2cc(NC(=S)NCC)ncn2)cn1 | > 50 | 0.485 | – | – | > 40 | 0.448 | > 50 | 7.75 | > 83 | 1.76 | 24.3 | – | – | – | –
3 | C#CCN(CC)CCc1cn(-c2cc(NC(=S)NCC)ncn2)cn1 | > 50 | 1.34 | – | – | > 40 | – | > 50 | 2.44 | > 30 | 13 | 49.4 | – | – | – | –
4 | C#CCN1CCN(Cc2cn(-c3cc(NC(=S)NCC)ncn3)cn2)CC1 | > 50 | 0.482 | – | – | > 40 | 1.03 | > 50 | 7.3 | > 83 | 9.22 | 13.3 | – | – | – | –
5 | C#CCN(CC#N)Cc1cn(-c2cc(NC(=S)NCC)ncn2)cn1 | > 50 | 0.707 | – | – | > 40 | 0.494 | > 50 | 5.48 | > 57 | 2.01 | 15.3 | – | – | – | –
6 | COc1cc2c(cc1OC)C(=O)C(CC1CCN(Cc3ccccc3)CC1)C2 (stereo not drawn) [DONEPEZIL] | – | – | – | – | – | – | – | – | – | – | – | Non-Toxic | – | – | –
7 | C#CCN(CC)Cc1cn(-c2cc(NC(=S)NCC)ncn2)cn1 | > 50 | 0.482 | – | – | > 40 | 1.38 | > 50 | 10.5 | > 83 | 6.71 | 35.1 | – | – | – | –
8 | C#CCN(Cc1ccccc1)Cc1cn(-c2cc(NC(=S)NCC)ncn2)cn1 | > 50 | 0.585 | – | – | > 40 | – | > 50 | 9.28 | > 68 | 17.8 | 18.4 | – | – | – | –
9 | C#CCN(CC#C)Cc1cn(-c2cc(NC(=S)NCC)ncn2)cn1 | > 50 | 0.718 | – | – | > 40 | 0.585 | > 50 | 4.97 | > 56 | 15.5 | 42.1 | – | – | – | –
10 | C#CCNCCc1cn(-c2cc(NC(=S)NCC)ncn2)cn1 | > 50 | 0.228 | – | 3.24 | > 40 | 1.27 | > 50 | 8.73 | > 175 | 54.2 | 19.2 | – | – | – | –
11 | COc1ccc(CCN2CCC(Nc3nc4ccccc4n3Cc3ccc(F)cc3)CC2)cc1 [ASTEMIZOLE] | – | – | – | 8.48 | – | – | – | – | – | – | – | – | 11 | – | –
12 | C#CCNCCCc1cn(-c2cc(NC(=S)NCC)ncn2)cn1 | > 50 | 0.381 | – | 3.26 | > 40 | 0.186 | > 50 | 12.7 | > 105 | 31.4 | 36.6 | – | – | – | –
13 | C#CCN(CCCC)Cc1cn(-c2cc(NC(=S)NCC)ncn2)cn1 | > 50 | 0.675 | – | – | > 40 | 0.238 | > 50 | 13.4 | > 59 | 2.43 | 20.1 | – | – | – | –
14 | C#CCN(CC#N)CCc1cn(-c2cc(NC(=S)NCC)ncn2)cn1 | > 50 | 0.597 | – | – | > 40 | 0.556 | > 50 | 3.02 | > 67 | 13.9 | 24.9 | – | – | – | –
15 | C#CCNCc1cn(-c2cc(NC(=S)NCC)ncn2)cn1 | 5.24 | 0.354 | 0.826 | 2.78 | > 40 | 1.18 | 4.33 | 15.2 | > 113 | – | – | – | – | – | –
16 | Oc1c(I)cc(Cl)c2cccnc12 | – | – | – | – | – | – | – | – | – | – | – | – | – | Active | Active
17 | C#CCN(Cc1cn(-c2cc(NC(=S)NCC)ncn2)cn1)C(C)=O | > 50 | 0.515 | – | – | > 40 | 1.17 | > 50 | 5.15 | > 78 | 4.83 | 1.17 | – | – | – | –
18 | C#CCN(C)CCCc1cn(-c2cc(NC(=S)NCC)ncn2)cn1 | 3.23 | 0.459 | – | – | > 40 | 0.447 | > 50 | 6.7 | – | 63.8 | – | – | – | – | –
